molecular target: T1, 3-beta-hydroxysteroid-Delta(8),Delta(7)-isomerase (Cavia porcellus, UniProt Q60490); assay: Displacement of [3H]-emopamil from delta(8)-delta(7) sterol isomerase in guinea pig liver membranes; assay type: cell membranes, Membrane; settings: read-out: Ki(app)
T1 sequence (Q60490 whole entry): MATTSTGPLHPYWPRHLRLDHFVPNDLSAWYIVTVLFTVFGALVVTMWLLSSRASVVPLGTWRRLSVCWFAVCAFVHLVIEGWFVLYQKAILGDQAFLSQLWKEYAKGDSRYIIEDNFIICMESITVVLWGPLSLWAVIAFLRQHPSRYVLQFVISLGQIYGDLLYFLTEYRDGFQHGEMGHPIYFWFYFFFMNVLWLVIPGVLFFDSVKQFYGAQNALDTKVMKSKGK
Summary of the method: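 Assay followed Moebius et al. Inhibition curves used 6–9 drug concentrations over two or three experiments run in duplicate. IC50 is the concentration giving 50% loss of specific radioligand binding. Apparent Ki came from nonlinear curve fitting.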

SMILES	Ki [nM]
CC1(C)CCCN(CCNc2nccs2)C1	1400
CC1(C)CCCN(CCCCC2CCCCc3ccccc32)C1 (racemic)	7.3
CC1(C)CCCN(CCCCC2CCCCC2)C1	3.8
COc1cccc2c1CCCC2CCCCN1CCCC(C)(C)C1 (stereo unspecified)	0.67
CC1(C)CCCN(CCCCCC2CCCc3sccc32)C1 (racemic)	2.11
CC1(C)CCCN(CCCc2cccc3occc23)C1	1.1
CC1(C)CCCN(CC(=O)Nc2nc3c(s2)C(=O)CCC3)C1	> 10000
CC1(C)CCCN(CCCCN2CCCC(C)(C)C2)C1	213
CC1(C)CCCN(CCCCC2CCc3ccccc32)C1 (stereo unspecified)	1.54
CC1(C)CCCN(CCCc2cccc3sccc23)C1	0.9
CC1(C)CCCN(CCNc2nc3ccccc3s2)C1	115
CC1(C)CCCN(CCCC2CCCc3sccc32)C1 (racemic) [listing 1 of 3 here]	3.07
CC1(C)CCCN(CCCC2CCCCc3ccccc32)C1 (racemic)	0.2
CC(C(O)c1ccc(O)cc1)N1CCC(Cc2ccccc2)CC1 (racemic) [IFENPRODIL]	15
CC1(C)CCCN(CCNc2nc3c(s2)C(=O)CCC3)C1	> 10000

molecular target: Sigma non-opioid intracellular receptor 1 (Rattus norvegicus, UniProt Q9R0C9); assay: Binding affinity to sigma1 receptor in rat brain membranes; assay type: cell membranes; settings: not given
Summary of the method: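 Radioligand displacement binding. IC50 is the concentration inhibiting 50% of specific radioligand binding, from 6–9 concentrations of the test drug, run in two or three experiments with duplicate samples. Apparent Ki came from nonlinear curve fitting. Compounds were tested as hydrochloride salts, or as free bases in some cases.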

Chain of Sigma non-opioid intracellular receptor 1 (Rattus norvegicus, UniProt Q9R0C9) (Q9R0C9 whole entry): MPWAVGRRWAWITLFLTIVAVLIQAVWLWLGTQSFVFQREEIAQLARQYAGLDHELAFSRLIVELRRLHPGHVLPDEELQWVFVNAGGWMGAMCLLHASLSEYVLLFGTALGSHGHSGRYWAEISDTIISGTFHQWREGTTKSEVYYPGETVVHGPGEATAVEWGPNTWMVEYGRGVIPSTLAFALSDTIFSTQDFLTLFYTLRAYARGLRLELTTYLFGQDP

SMILES	Ki [nM]
CC1(C)CCCN(CCCC2CCCc3sccc32)C1 (racemic) [listing 2 of 3 here]	> 3960

molecular target: Sigma non-opioid intracellular receptor 1 (Cavia porcellus) (UniProt Q60492); assay: Displacement of [3H]-(+)-pentazocine from sigma 1 receptor in guinea pig brain membranes at 10^-10 M; assay type: cell membranes; settings: Membrane
Sequence (Q60492 whole entry): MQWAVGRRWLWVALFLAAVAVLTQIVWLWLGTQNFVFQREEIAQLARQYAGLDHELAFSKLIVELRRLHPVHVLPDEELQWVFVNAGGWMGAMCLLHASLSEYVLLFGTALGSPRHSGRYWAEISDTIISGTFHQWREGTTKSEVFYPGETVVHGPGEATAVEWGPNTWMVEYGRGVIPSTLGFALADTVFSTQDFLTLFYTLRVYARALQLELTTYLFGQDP

SMILES	inhibition [%]
CC1(C)CCCN(CCCCCC2CCCc3sccc32)C1 (racemic)	78

molecular target: not listed separately; assay: Displacement of [3H]DTG from sigma 2 receptor in rat liver membranes; assay type: cell membranes, Membrane; settings: read-out: Ki(app)
Summary of the method: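 Sigma-2 site labelled with [3H]-DTG at 30 Ci/mmol, following Matsumoto et al. Curves used 6–9 concentrations of test drug, repeated in two or three experiments with duplicate samples. IC50 (50% inhibition of specific binding) and apparent Ki were obtained by nonlinear curve fitting.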

SMILES	Ki [nM]
CC1(C)CCCN(CCNc2nccs2)C1	3330
CC1(C)CCCN(CCCCC2CCCCc3ccccc32)C1 (racemic)	65.9
CC1(C)CCCN(Cc2cc3ccccc3o2)C1	1810
CC1(C)CCCN(CCCn2nnc3ccccc32)C1	1990
CC1(C)CCCN(CCCCC2CCCCC2)C1	19.6
COc1cccc2c1CCCC2CCCCN1CCCC(C)(C)C1 (stereo unspecified)	247
CC1(C)CCCN(CCCCCC2CCCc3sccc32)C1 (racemic)	28.1
Cc1ccccc1NC(=N)Nc1ccccc1C [DITOLYLGUANIDINE]	34.3
CC1(C)CCCN(CCCc2c[nH]c3ccccc23)C1	110
CC1(C)CCCN(CCCc2cccc3occc23)C1	42.3
CC1(C)CCCN(CC(=O)Nc2nc3c(s2)C(=O)CCC3)C1	> 10000
CC1(C)CCCN(CCCCN2CCCC(C)(C)C2)C1	414
CC1(C)CCCN(CCCC2CCCc3[nH]ccc32)C1 (racemic)	119
CC1(C)CCCN(CCCCC2CCc3ccccc32)C1 (stereo unspecified)	242
CC1(C)CCCN(CCCc2cccc3sccc23)C1	63.6
CC1(C)CCCN(CCNc2nc3ccccc3s2)C1	742
CC1(C)CCCN(CCCn2ccc3ccccc32)C1	194
CC1(C)CCCN(CCCC2CCCc3sccc32)C1 (racemic) [listing 1 of 3 here]	38
CC1(C)CCCN(CCCC2CCCCc3ccccc32)C1 (racemic)	37.5
CC1(C)CCCN(CCNc2nc3c(s2)C(=O)CCC3)C1	> 10000

test system: not listed separately; assay: Selectivity ratio of Ki for sigma 2 receptor in rat liver membranes to Ki for sigma 1 receptor in guinea pig brain membranes; assay type: cell membranes; settings: Membrane

SMILES	Ratio Ki
CC1(C)CCCN(CCNc2nccs2)C1	7.2
CC1(C)CCCN(CCCCC2CCCCc3ccccc32)C1 (racemic)	471
CC1(C)CCCN(Cc2cc3ccccc3o2)C1	0.4
CC1(C)CCCN(CCCn2nnc3ccccc32)C1	5.6
CC1(C)CCCN(CCCCC2CCCCC2)C1	19
COc1cccc2c1CCCC2CCCCN1CCCC(C)(C)C1 (stereo unspecified)	117
CC1(C)CCCN(CCCc2c[nH]c3ccccc23)C1	2.6
CC1(C)CCCN(CCCc2cccc3occc23)C1	0.7
CC1(C)CCCN(CCCCN2CCCC(C)(C)C2)C1	29
CC1(C)CCCN(CCCC2CCCc3[nH]ccc32)C1 (racemic)	4.4
CC1(C)CCCN(CCCCC2CCc3ccccc32)C1 (stereo unspecified)	138
CC1(C)CCCN(CCCc2cccc3sccc23)C1	1.2
CC1(C)CCCN(CCNc2nc3ccccc3s2)C1	1.3
CC1(C)CCCN(CCCC2CCCc3sccc32)C1 (racemic) [listing 3 of 3 here]	180
CC1(C)CCCN(CCCn2ccc3ccccc32)C1	3.8
CC1(C)CCCN(CCCC2CCCCc3ccccc32)C1 (racemic)	101

molecular target: Sigma non-opioid intracellular receptor 1 (Cavia porcellus, UniProt Q60492); assay: Displacement of [3H]-(+)-pentazocine from sigma1 receptor in guinea pig brain membranes without cerebellum; assay type: cell membranes, Membrane; settings: read-out: Ki(app)
Sequence (Q60492 whole entry): as above

SMILES	Ki [nM]
CC1(C)CCCN(CCNc2nccs2)C1	459
CC1(C)CCCN(CCCCC2CCCCc3ccccc32)C1 (racemic)	0.14
CC1(C)CCCN(Cc2cc3ccccc3o2)C1	3690
CC1(C)CCCN(CCCn2nnc3ccccc32)C1	339
CC1(C)CCCN(CCCCC2CCCCC2)C1	1.02
COc1cccc2c1CCCC2CCCCN1CCCC(C)(C)C1 (stereo unspecified)	2.12
CC1(C)CCCN(CCCc2c[nH]c3ccccc23)C1	41.6
CC1(C)CCCN(CCCc2cccc3occc23)C1	63.5
CC1(C)CCCN(CC(=O)Nc2nc3c(s2)C(=O)CCC3)C1	> 10000
CC1(C)CCCN(CCCCN2CCCC(C)(C)C2)C1	14.1
CC1(C)CCCN(CCCC2CCCc3[nH]ccc32)C1 (racemic)	27.1
CC1(C)CCCN(CCCCC2CCc3ccccc32)C1 (stereo unspecified)	1.75
CC1(C)CCCN(CCCc2cccc3sccc23)C1	52
CC1(C)CCCN(CCNc2nc3ccccc3s2)C1	566
CC1(C)CCCN(CCCn2ccc3ccccc32)C1	50.9
CC1(C)CCCN(CCCC2CCCc3sccc32)C1 (racemic) [listing 1 of 3 here]	0.21
CC1(C)CCCN(CCCC2CCCCc3ccccc32)C1 (racemic)	0.38
CC1(C)CCCN(CCNc2nc3c(s2)C(=O)CCC3)C1	> 10000

Reference: ChEMBL document CHEMBL1926653, “Synthesis and binding assays of novel 3,3-dimethylpiperidine derivatives with various lipophilicities as σ₁ receptor ligands” (Bioorg Med Chem, 2011)
